Compound activity from PubChem.
A selection: hits, their analogues and other compounds. The true share with any hit is near 9.4%.
L major viab: Leishmania major promastigote growth inhibition; inhibition, % at 10 µM; Leishmania major promastigotes, resazurin fluorescence viability; hit rate 9% among 200,000; in the data active = inhibition above about 50%;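 also: promastigotes grown with compound for 44 hours at 28 °C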
Mdm2-MdmX inh: human Mdm2/MdmX binding inhibition. hit rate 3% among 330,000. O15151+Q00987. SaOS-2 split-luciferase Mdm2/MdmX complementation, luminescence. inhibition, % at 8 µM;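 active = inhibition of at least 50% at 8 µM in the primary screen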
Target sequence (O15151 whole entry, looked up): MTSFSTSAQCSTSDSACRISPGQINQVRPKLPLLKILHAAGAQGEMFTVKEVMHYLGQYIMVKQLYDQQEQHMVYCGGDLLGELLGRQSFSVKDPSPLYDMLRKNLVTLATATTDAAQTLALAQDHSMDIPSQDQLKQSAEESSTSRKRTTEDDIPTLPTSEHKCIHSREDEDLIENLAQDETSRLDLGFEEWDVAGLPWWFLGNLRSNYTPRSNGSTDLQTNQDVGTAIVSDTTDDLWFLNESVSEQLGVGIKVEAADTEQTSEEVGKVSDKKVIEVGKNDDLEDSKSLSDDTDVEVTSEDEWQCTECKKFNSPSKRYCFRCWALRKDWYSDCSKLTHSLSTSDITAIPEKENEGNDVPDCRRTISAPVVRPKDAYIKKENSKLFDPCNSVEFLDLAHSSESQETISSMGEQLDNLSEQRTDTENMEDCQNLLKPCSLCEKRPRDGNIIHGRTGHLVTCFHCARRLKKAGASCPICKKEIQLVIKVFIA
Target sequence (Q00987 whole entry, looked up): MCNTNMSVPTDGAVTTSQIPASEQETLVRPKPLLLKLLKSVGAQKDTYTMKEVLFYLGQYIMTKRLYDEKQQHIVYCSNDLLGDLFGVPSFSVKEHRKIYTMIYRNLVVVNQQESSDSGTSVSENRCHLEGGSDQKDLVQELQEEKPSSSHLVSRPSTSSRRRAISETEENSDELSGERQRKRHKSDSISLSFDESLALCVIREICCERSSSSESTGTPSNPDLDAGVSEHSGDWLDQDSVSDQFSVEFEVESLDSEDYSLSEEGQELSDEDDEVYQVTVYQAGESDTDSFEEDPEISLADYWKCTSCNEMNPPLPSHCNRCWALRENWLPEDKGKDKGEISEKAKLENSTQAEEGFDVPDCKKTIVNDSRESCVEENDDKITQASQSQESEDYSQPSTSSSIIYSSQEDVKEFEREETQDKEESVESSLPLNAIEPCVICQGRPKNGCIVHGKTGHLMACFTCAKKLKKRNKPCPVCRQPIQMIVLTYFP
Beta cell apopt: beta cell apoptosis inhibition; INS-1E cytokine-induced death, ATP luminescence, 48 h; percent of positive-control rescue, neutral wells zero; protection from apoptosis, % (test concentration not listed); hit rate 0.8% among 300,000; AID 435005;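 active = Every replicate reaches about 75%, or at least half do and their mean reaches it too, limit read from the data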;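 also: higher means more ATP so stronger rescue from cytokine killing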
CSC inhib: blocks cancer stem cells; cancer stem cell-like cells viability, luminescence; inhibition, % at 7.5 µM; hit rate 1.1% among 300,000; in the data active = inhibition above about 75%; tested in HMLE shEcad cells
T cruzi inh: blocks replication of Trypanosoma cruzi | T. cruzi beta-gal in NIH3T3, luminescence, 90 h | inhibition, % (no concentration beside the values) | hit rate 1.4% among 300,000;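 active = mean inhibition across valid replicates above about 55%, limit read from the data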;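 also: signal also drops with host cell toxicity which is not excluded here; higher percent means less beta-gal luminescence so fewer parasites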
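System: NIH/3T3 fibroblasts plus reporter T. cruzi. Medium: DMEM plus 2% FBS. Probe or stimulus: 5000 reporter trypomastigotes per well. Compound: single 50 nL compound addition per well in DMSO. Incubation: co-culture of at least 90 h after 3 h attachment. Detection: GalScreen β-gal luminescence, detergent lysis, 60 min. Evaluation: parasite load inhibition, %.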
SKKanGAS inh: SKKanGAS growth inhibition; hit rate 1.3% among 300,000; S. pyogenes SKKanGAS, kanamycin growth, BacTiter-Glo, 6 h; inhibition, % at 7.5 µM; AID 1662;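 active = mean replicate score, as percent of positive control median, at least 50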;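 also: strain carries kanamycin resistance gene driven by streptokinase promoter and grows in 40 µg/ml kanamycin; loss of luminescence reflects streptokinase promoter inhibition or plain growth inhibition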
A number is an active result; - = inactive; . = no result shown.

SMILES	L major viab	Mdm2-MdmX inh	Beta cell apopt	CSC inhib	T cruzi inh	SKKanGAS inh
COc1ccc(CCCC(=O)N/N=C/c2cccc(OC)c2O)cc1C	98	-	-	113	-	75
N#CC(c1ccccc1)c1ccc(C(=O)c2ccc(F)cc2)cc1 (stereo not given)	60	-	-	-	-	-
CCCNC(=O)Cn1c(=O)/c(=C\c2ccc(-c3cccc([N+](=O)[O-])c3)o2)s/c1=C\C(=O)C(C)(C)C	63	-	-	-	-	-
Cn1cnnc1SCC(=O)N/N=C/c1ccc(OCC(N)=O)cc1	.	-	-	-	-	-
CCOC(=O)c1c(NC(=O)CN2C(=O)NC3(CCCCC3C)C2=O)sc(C)c1CC (stereo not given)	.	-	-	-	66	-
Cc1ccc(NC(=O)C2CC2C)c(Cl)c1 (stereo not given)	-	-	-	-	-	-
Cc1cc(NC(=O)CN2C(=O)NC3(CCCCC3C)C2=O)no1 (stereo not given)	58	-	-	-	-	-
CCN1CCN(C(=S)Nc2ccc3nc4n(c(=O)c3c2)CCCCC4)CC1	-	-	-	-	-	-
N=C1SC(CC(=O)Nc2ccccc2[N+](=O)[O-])C(=O)N1c1ccccc1 (stereo not given)	.	-	-	-	-	-
COc1cccc(NC(=O)c2cccc(C(=O)Nc3cccc(OC)c3)n2)c1	.	-	-	-	-	-
OCCN1CCN(CC(O)COc2ccc(-c3ccccc3)cc2)CC1 (stereo not given)	96	-	-	-	-	-
Cc1cc(C(=O)CN2C(=O)CN(C)C2=O)c(C)n1-c1cccc(S(=O)(=O)N2CCOCC2)c1	-	-	-	-	-	-
O=C(CN1C(=O)COc2ccccc21)N(Cc1cccnc1)Cc1ccccc1F	96.4	-	-	-	75.9	-
COc1ccc2nc(C)cc(SCC(=O)N/N=C/c3ccccc3)c2c1	-	-	-	-	-	-
CCN1CCN(CC(=O)N2N=C(c3ccc(OC)cc3)CC2c2ccc(OC)cc2)C(=O)C1=O (stereo not given)	-	-	-	-	-	-
Cc1nc2c(C(=O)NCc3ccco3)cnn2c(C)c1Cc1ccc(F)cc1Cl	-	-	-	-	73.9	-
COc1ccccc1OCCCCN1CCN(C(c2ccccc2)c2ccccc2)CC1	93	-	-	-	-	-
COC(=O)CCC(=O)NS(=O)(=O)c1ccc(N=NN2CCOCC2)cc1	-	-	-	.	-	-
O=c1c(-c2cnn(-c3ccccc3)c2)coc2cc(O)ccc12	96	-	-	-	-	-
O=S(=O)(c1ccc(SCCOc2ccc(F)cc2)nc1)N1CCCC1	.	-	-	-	.	.
O=C(Nc1ccncc1)c1cc(-c2ccccn2)nc2ccccc12	-	-	-	-	-	-
N#CCC(=O)Nc1ccc(C(=O)NNC(=O)c2ccccc2-n2cccc2)cc1	.	-	-	-	.	.
Cc1ccc(CNC(=O)[C@@H](NC(=O)C2CCN(C(=O)[C@@H](N)CC(C)C)CC2)C(C)C)cc1	.	-	-	-	-	-
O=C(Nc1ccc2nc(-c3cccnc3)[nH]c2c1)C1CCCCC1	68.0	-	-	-	-	-
COc1ccc(-c2cc(C(=O)N/N=C(\C)c3ccco3)c3ccccc3n2)c(OC)c1	.	-	-	-	-	54.2
SMILES	L major viab	Mdm2-MdmX inh	Beta cell apopt	CSC inhib	T cruzi inh	SKKanGAS inh
COc1ccc(N2CCN(C(=O)c3ccc(Cn4c(=S)[nH]c5ccc(N6CCOCC6)cc5c4=O)cc3)CC2)cc1	91	-	-	-	68	-
CS(=O)(=O)c1ccc(C(=O)OC2CCOC2=O)cc1[N+](=O)[O-] (stereo not given)	.	-	.	-	-	-
CCCc1ccc(-c2cc(NC(=O)CSc3n[nH]c(N)n3)n(-c3ccccc3)n2)cc1	-	-	-	91.3	-	-
Cc1ccc(Cl)cc1N1CCN(S(=O)(=O)c2ccc3c(c2)NC(=O)C(C)C(=O)N3)CC1 (stereo not given)	.	-	-	-	-	-
O=C(CNC(=O)c1ccccc1)N/N=C/c1ccc([N+](=O)[O-])o1	99.3	-	-	-	59.0	-
O=C(NCCCN1CCN(c2cccc(Cl)c2)CC1)C1(S(=O)(=O)c2ccc(Cl)cc2)CC1	100	-	-	-	-	-
CCc1ccc(S(=O)(=O)N2CCN(c3ccccc3OC)CC2)cc1	.	-	-	-	-	-
CCc1ccc2nc(/N=C(\N)NC(=O)c3ccccc3)nc(C)c2c1	.	-	-	-	-	-
C=CCn1c(=O)c2ccc(C(=O)NCc3ccccc3)cc2n(Cc2ccccc2Cl)c1=O	56	-	-	-	-	-
COc1ccc(CCNC(=O)C(=O)NCCC2CCCCN2S(=O)(=O)c2ccccc2)cc1 (stereo not given)	.	-	-	-	-	-
COC(=O)[C@@H](CC(C)C)N(Cc1ccccc1)S(=O)(=O)N(Cc1ccccc1)[C@@H](CC(C)C)C(=O)OC	.	-	-	-	.	.
COc1ccc(-c2cc(C(=O)N/N=C/c3ccc4c(c3)OCO4)c3ccccc3n2)c(OC)c1	77.4	-	-	-	-	-
O=C(c1ccc([N+](=O)[O-])s1)N1CCN(c2cccc(Cl)c2)CC1	-	-	92	-	-	-
CCCCN(CCCC)CCNC(=O)CSCc1ccc(C)cc1	83.0	-	-	-	-	-
COc1ccc(CCN(C)CC(=O)Nc2c(C)cc(C)cc2C)cc1OC	.	-	-	-	61.3	-
CCCS(=O)(=O)N1CCC(C(=O)N2CCN(Cc3ccccc3)CC2)CC1	-	-	-	.	-	-
Clc1cccc(Oc2ncccn2)c1	50	-	-	-	-	-
Cc1c(CCO)c(=O)n2c([nH]c3ccccc32)c1C#N	.	-	-	-	-	-
Cc1ncc([N+](=O)[O-])n1Cc1ccc(Br)cc1	90.5	-	-	-	-	-
CCOC(=O)N1CCN(c2nc3ccccn3c(=O)c2C=O)CC1	.	-	-	-	-	-
CC(=O)Nc1ccc(Nc2cc(N3CCOCC3)c3nonc3c2[N+](=O)[O-])cc1	-	-	-	-	-	-
CC(=O)c1cccc(CN2CCN(Cc3ccc(F)cc3)C(CCO)C2)c1 (stereo not given)	87.2	-	-	-	-	-
COc1cccc(CNc2nc3ccccc3n2CCN2CCCCC2)c1	-	-	-	-	-	-
CN(C)C(=O)c1ccc(NC(=O)c2ccccc2SCC(=O)N2CCCC2)cc1	.	-	-	-	.	.
Cc1ccc(S(=O)(=O)N(CCC(=O)Nc2ccc(OC(F)(F)F)cc2)c2ccccc2)cc1	95	-	-	-	-	-
SMILES	L major viab	Mdm2-MdmX inh	Beta cell apopt	CSC inhib	T cruzi inh	SKKanGAS inh
CC(C)=C1C2CCC1C1C(=O)N(NC(=O)COc3ccc(Cl)c(C)c3)C(=O)C21 (stereo not given)	76	-	-	-	-	-
CC1(C)CC(=O)C2=C(C1)OC(N)=C(C#N)C2c1ccccc1 (stereo not given)	-	-	-	-	-	-
O=C(Cn1[nH]c(=O)c2ccccc2c1=O)NC1CCN(Cc2ccccc2)CC1	69	-	-	-	-	.
CCCn1c(N)c(N(CCOC)C(=O)/C=C/c2ccc(C(=O)OC)cc2)c(=O)[nH]c1=O	-	-	.	-	-	-
O=C(NC(=O)N1CCN(c2cccc(Cl)c2)CC1)c1ccc(Cl)cc1	.	-	-	110	-	-
O=C(N/N=C/c1cc(Br)ccc1OC(=O)c1ccc(Br)cc1)c1ccncc1	.	-	92	.	-	-
